Results taken from PMC12618661 (NPJ Science of Food, 2025).
Converted amounts (≈) assume the structure as drawn.

Experiments:
[1] = Water solubility evaluation; type: physicochemical; conditions: deionized water
In short: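 Compound was added to deionized water to supersaturation and stirred for 24 h at 25 °C. The mixture was centrifuged at 8000 × g, 25 °C, for 20 min. The supernatant was freeze-dried and the residue weighed.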

[2] = tested on: mammalian mucosal α-glucosidase (rat intestinal acetone powder, RIAP); assay: Glucose generation rate; type: in vitro ADME; conditions: 5 mg/mL substrate, RIAP-derived α-glucosidase, 2 h
In short: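 Rat intestinal acetone powder (0.5 g) was extracted in 10 mL 100 mM sodium phosphate (pH 6.2) at 4 °C for 24 h and centrifuged. The supernatant was freeze-dried and re-dissolved in 10 mL of the same buffer as α-glucosidase. Test compound at 5 mg/mL was incubated with the enzyme. Aliquots were taken at 0, 10, 20, 30, 60 and 120 min, heat-inactivated for 10 min, and glucose was measured with a glucose assay kit.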

[3] = Static in vitro digestion simulation; type: in vitro ADME, human; conditions: oral, gastric and intestinal phases, 37 °C
In short: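 Static digestion of 50 mg test compound ran at 37 °C with stirring. Oral phase: saliva pH 7.0 (1.5 mM CaCl₂, 75 U/mL amylase), sampled at 5 min. Samples were heat-stopped (100 °C, 5 min), centrifuged and filtered, and glucose was measured by kit.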

[4] = vs sucrose; stated without own test, ref not given; cited from earlier work
[5] = Thermogravimetric analysis; type: physicochemical; conditions: TGA
[6] = pH stability in Britton–Robinson buffer; type: physicochemical
In short: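 Compound was dissolved at 0.05% (w/v) in Britton–Robinson buffer over pH 1.4–10. The amount remaining was quantified by HPLC.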

[7] = Storage stability in aqueous solution; type: physicochemical; conditions: 1 month, 25 °C
In short: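 Aqueous solutions of 1–2% (w/v) were held at 25 °C for up to 1 month. Compound remaining in the supernatant at 0, 7, 15 and 30 days was quantified by HPLC.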

HFD-fed C57BL/6 N mice [8] = assay: HFD-induced obesity in mice: body weight, intake, tissue weight, histology; type: in vivo, mouse; conditions: 0.2 g/L in drinking water, 16 weeks
In short: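 Eight-week-old C57BL/6N mice were kept on a 60% kcal-fat HFD for 16 weeks with test compound at 0.2 g/L in drinking water ad libitum, or plain water. Estimated intake was about 0.675 mg/mouse/day. Body weight was taken weekly and food/water every other day (n = 10). Median-weight mice gave formalin-fixed paraffin sections (gWAT 7 μm, liver 5 μm), H&E stained (n = 5). Adipocyte size came from about 3,000 cells, four images per mouse. Data are mean ± SEM.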

HFD-fed C57BL/6 N mice [9] = assay: Immunoblot of tissue lysates from HFD-fed mice; type: in vivo, mouse; conditions: 0.2 g/L in drinking water, 16 weeks
In short: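 Mice were on a 16-week 60% kcal-fat HFD with test compound at 0.2 g/L in drinking water or plain water. Liver, gWAT and BAT lysates came from median-body-weight mice. Equal protein was run on SDS-PAGE, transferred to nitrocellulose and blocked in 5% skim milk. Primary antibodies (ACC, FAS, UCP1, p-PLIN, HSP90) ran overnight at 4 °C, then secondary 2–3 h at room temperature. Detection was by ECL with band densitometry, n = 4 per group.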

HFD-fed C57BL/6 N mice [10] = assay: Serum analysis of HFD-fed mice; type: in vivo, mouse; conditions: 0.2 g/L in drinking water, 16 weeks
In short: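 After 16 weeks of 60% kcal-fat HFD with test compound at 0.2 g/L in drinking water or plain water, mice were euthanised with CO2. Blood was taken by cardiac puncture. An automated chemistry analyser measured serum cholesterol, TG, ALT, AST and glucose (n = 5 per group). Data are mean ± SEM with one-way ANOVA and Dunnett's or Tukey's test.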

[11] = TGA; cited from earlier work
rats = conditions: cited from earlier work

C=C1C[C@@]23CC[C@H]4[C@@](C)(CCC[C@@]4(C)C(=O)O[C@@H]4O[C@H](CO)[C@@H](O)[C@H](O)[C@H]4O)[C@@H]2CC[C@]1(O[C@@H]1O[C@H](CO)[C@@H](O)[C@H](O)[C@H]1O[C@@H]1O[C@H](CO)[C@@H](O)[C@H](O)[C@H]1O)C3 [ST, stevioside]
solubility at 24 h [1]: 11 ± 3.11 mg/mL (≈ 13.6 mM) | Glucose released [2]: almost no glucose release | Hydrolysis in in vitro simulated digestion [3]: 2% | Sweetness relative to sucrose [4]: 250 times

rebaudioside A [Reb A]
Water solubility ([1]; stirred 24 h at 25 °C): 5.10 ± 2.93 mg/mL | Temperature at which second-stage mass loss commenced [5]: 280–290 °C | Initial mass retained at 597 °C ([5]; 597 °C): 9.92 ± 0.45% | Initial mass retained, second-stage mass loss ([5]; stage commencing at approximately 280–290 °C): 19.89 ± 1.67% | Initial concentration retained at pH 1.4 ([6]; pH 1.4, 0.05% (w/v) in Britton–Robinson buffer): 25.26 ± 3.19% | Initial concentration retained at pH 2 ([6]; pH 2, 0.05% (w/v) in Britton–Robinson buffer): 82.67 ± 2.39% | Initial concentration retained at pH 10 ([6]; pH 10, 0.05% (w/v) in Britton–Robinson buffer): 84.56 ± 1.68% | Initial concentration remaining after storage, 1% (w/v) aqueous solution ([7]; 1% (w/v)): 52.61 ± 1.69% | Initial concentration remaining after storage, 2% (w/v) aqueous solution ([7]; 2% (w/v)): 32.14 ± 3.78% | Glucose released [2]: almost no glucose release | Hydrolysis in in vitro simulated digestion [3]: 2% | Crown-like structure (CLS) in gWAT, inflammatory indicator (HFD-fed C57BL/6 N mice [8]): significantly increased | Number of large adipocytes in gWAT (HFD-fed C57BL/6 N mice [8]): remained unchanged | Water intake and food consumption (HFD-fed C57BL/6 N mice [8]): comparable across the groups | gWAT weight (HFD-fed C57BL/6 N mice [8]): did not increase | Body weight (HFD-fed C57BL/6 N mice [8]; vs control): no effect | ACC protein expression in liver (HFD-fed C57BL/6 N mice [9]): increased | p-PLIN protein level in gWAT (HFD-fed C57BL/6 N mice [9]; vs control): substantially decreased | Serum TG (HFD-fed C57BL/6 N mice [10]): remained unchanged | Serum cholesterol (HFD-fed C57BL/6 N mice [10]): remained unchanged | Second-stage mass loss temperature previously reported [11]: 284.71 °C | No-observed-adverse-effect level (NOAEL) (rats): 4100 mg/kg/day | Sweetness relative to sucrose [4]: 250 times
